Usually EC50 stands for the midpoint of the concentration-response curve. By inhibition in vivo is commonly meant the relative decrease from the control value, in per cent.

We go through 25 compounds from ChEMBL document CHEMBL2046437, “In vitro stability and in vivo anti-inflammatory efficacy of synthetic jasmonates” (Bioorg Med Chem, 2012).

Activity calls are given as the source filed them. The rule behind the calls is not given here.

Data set [1] is described as follows: Cytotoxicity in mouse RAW264.7 cells after 24 hrs by MTT assay. It counts as cell-based. The following applies: read-out: TC50. An outline of the steps: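 RAW264.7 cells in DMEM with 10% FBS were treated for 24 h, then incubated with MTT for 4 h. Formazan was dissolved in DMSO for 30 min and absorbance read at 540 nm. TC50 reported as mean ± SD of triplicate experiments.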
In general terms: Tetrazolium dyes change colour on reduction, which living cells bring about.

The nature of data set [2]: Stability in presence of porcine liver esterase assessed as esterase-mediated compound hydrolysis by measuring ratio of intact compounds and their corresponding acids in pH 7.4 phosphate buffer at 37 degC at 60 mins post incubation by RP-HPLC. It counts as ADME. As to conditions: pig, isolated protein, pH 7.4, 1 h. The essentials:
(§1)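 About 0.5 mg ester was incubated with 50 µL porcine liver esterase stock in 0.01 M phosphate buffer (pH 7.4, 1 mL) plus 10 µL acetone at 37 °C. Intact ester/acid peak-area ratio given as mean ± SD of two experiments.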

The nature of data set [3]: Stability in presence of porcine liver esterase assessed as esterase-mediated compound hydrolysis by measuring ratio of intact compounds and their corresponding acids in pH 7.4 phosphate buffer at 37 degC at 30 mins post incubation by RP-HPLC. As to conditions: pig, isolated protein, pH 7.4, 0.5 h. It is filed as ADME. An outline of the steps:
as §1

Data set [4] has as its system RAW264.7. The data set can be described thus: Selectivity index, ratio of TC50 for mouse RAW264.7 cells to EC50 for antiinflammatory activity in LPS-activated mouse RAW264.7 cells. It counts as functional.
Data set [5] concerns RAW264.7. Briefly: Antiinflammatory activity in LPS-activated mouse RAW264.7 cells assessed as inhibition of nitric oxide production incubated for 24 hrs by ELISA. The following applies: RAW264.7, 24 h, in the assay text read “by Griess reagent method” for “by ELISA”. It counts as functional, cell-based. The essentials: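 RAW264.7 macrophages (DMEM, 10% FBS, penicillin/streptomycin, 37 °C, 5% CO2) treated with LPS plus compounds for 24 h. Nitrite in supernatant measured by Griess reagent (10 min, room temperature, dark), absorbance 540 nm, quantified against sodium nitrite standard curve. EC50 reported from triplicate experiments, mean ± SD.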

Data set [6] concerns Rattus norvegicus. Briefly: Antiinflammatory activity in Sprague-Dawley rat assessed as inhibition of carrageenan-induced paw edema at 25 mg/kg, ip dosed 30 mins before carrageenan challenge measured at 24 hrs post carrageenan challenge. As to conditions: route intraperitoneal. It is filed as functional. An outline of the steps: (§2)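 Male Sprague–Dawley rats (140–160 g, 5 weeks old) received a single intraperitoneal dose in 5% cremophor/5% ethanol in PBS, with vehicle as control. 30 min later, 0.1 mL of 1% carrageenan in saline was injected subplantar into the right hind paw, with saline in the left. Paw volume was measured by plethysmometer at 0, 0.5, 1, 2, 4, 6 and 24 h.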
In general terms: Carrageenan injected into the paw causes an acute inflammation.

Data set [7] deals with Rattus norvegicus. Briefly: Antiinflammatory activity in Sprague-Dawley rat assessed as inhibition of carrageenan-induced paw edema at 25 mg/kg, ip dosed 30 mins before carrageenan challenge measured before 6 hrs post carrageenan challenge. It is filed as functional, organism-based. More on the design: dose 25 mg/kg. An outline of the steps:
as §2

In data set [8] the test system is Rattus norvegicus. Briefly: Antiinflammatory activity in Sprague-Dawley rat assessed as inhibition of carrageenan-induced paw edema at 50 mg/kg, ip dosed 30 mins before carrageenan challenge measured before 6 hrs post carrageenan challenge. Details: dose 50 mg/kg. It is filed as functional, organism-based. The essentials:
as §2

The subject of data set [9] is Rattus norvegicus. Briefly: Antiinflammatory activity in Sprague-Dawley rat assessed as inhibition of carrageenan-induced paw edema at 50 mg/kg, ip dosed 30 mins before carrageenan challenge. It counts as functional, organism-based. Details: dose 50 mg/kg. The essentials: as §2
In data set [10] the test system is Rattus norvegicus. Briefly: Antiinflammatory activity in Sprague-Dawley rat assessed as inhibition of carrageenan-induced paw edema at 50 mg/kg, ip dosed 30 mins before carrageenan challenge measured at 24 hrs post carrageenan challenge. It counts as functional. An outline of the steps: as §2

For `CC/C=C\C[C@H]1C(=O)C=C[C@H]1CC(=O)OCc1ccccc1`, in [1], the CC50 at 24 h was found to be 31 µM. In addition, the figures for the Ratio (in data set [2]; in data set [3]; in the data set on RAW264.7 [4]) were 0, 0.2 and 1, respectively. The EC50 with RAW264.7 [5] stood at 20 µM.
Regarding `CC/C=C\C[C@H]1C(=O)C=C[C@H]1CC(=O)OC(C)(C)C`, in data set [1], the CC50 at 24 h was 33 µM. Moreover, the Ratio in data set [2] is given as 9.8; in [3], 11.2; in the data set on RAW264.7 [4] it was 1. Moreover, in the data set on RAW264.7 [5], the EC50 was 20 µM.
In the same order, the values of `CC/C=C\CC1C(=O)C=CC1CC(=O)OC` (stereo not given) are 140 µM, 0, 0.1, 7 and 19 µM.
For the compound `CC/C=C\C[C@H]1C(=O)C=C[C@H]1CC(=O)Oc1ccc(O)cc1`, the CC50 at 24 h in [1] was 49 µM. Besides, the Ratio in [3] stood at 0; in the data set with RAW264.7 [4] it was 2. Besides, the EC50 in the data set on RAW264.7 [5] turned out to be 23 µM.
In the same order, the values of `CC/C=C\C[C@H]1C(=O)C=C[C@H]1CC(=O)Oc1ccccc1OC` are 161 µM, 0, 5 and 32 µM.
For the compound `CC/C=C\C[C@H]1C(=O)C=C[C@H]1CC(=O)OC(C)C`, the CC50 at 24 h in [1] amounted to 58 µM. Also, the Ratio in [2] came to 0.1; in [3], 0.5; with RAW264.7 [4], 3. In addition, the EC50 in the data set with RAW264.7 [5] was 20 µM.
As for `COc1ccc2c(c1)c(CC(=O)O)c(C)n2C(=O)c1ccc(Cl)cc1` [INDOMETHACIN], the inhibition in vivo at 25 mg/kg in the data set with Rattus norvegicus [6] is 57.1%. Besides, the outcome in the data set with Rattus norvegicus [7] was Active.
For the compound `CC/C=C\C[C@H]1C(=O)C(Cl)=C[C@H]1CC(=O)OC(C)(C)C`, in the data set on Rattus norvegicus [8], the outcome was inactive. In data set [1], the CC50 at 24 h stood at 11.5 µM. Besides, in the data set with Rattus norvegicus [9], the outcome was Active. For the same compound, the inhibition result in the data set on Rattus norvegicus [10] is “Active”. For the same compound, the Ratio in the data set with RAW264.7 [4] came out at 13.9. Besides, the EC50 in the data set on RAW264.7 [5] came out at 0.83 µM.
Take `CC/C=C\C[C@H]1C(=O)C=C[C@H]1CC(=O)OCCCC`: the CC50 at 24 h in data set [1] is 31 µM. Also, the Ratio in data set [3] was determined as 0; in the data set with RAW264.7 [4], 1. Besides, the half-maximal effective concentration (EC50) in the data set on RAW264.7 [5] was 23 µM.
In the same order, the values of `CC/C=C\C[C@H]1C(=O)C=C[C@H]1CC(=O)Oc1ccccc1` are 158 µM, 0, 5 and 33 µM.
As to `CC/C=C\C[C@H]1C(=O)C(Cl)=C[C@H]1CC(=O)OC1CCCCC1`, in [1], the CC50 at 24 h came out at 9.69 µM. The Ratio with RAW264.7 [4] is 14.9. For the same compound, the EC50 in the data set with RAW264.7 [5] was 0.65 µM.
Consider `CC/C=C\C[C@H]1C(=O)C=C[C@H]1CC(=O)OCCOCCOCCOC`, for which, in data set [1], the CC50 at 24 h was 163 µM. In addition, the Ratio is recorded as 0 in data set [2], 0.3 in [3] and 5 with RAW264.7 [4]. Besides, the EC50 in the data set on RAW264.7 [5] worked out at 35 µM.
Take `CC/C=C\C[C@H]1C(=O)C(Cl)=C[C@H]1CC(=O)OCCO`: the result in the data set on Rattus norvegicus [8] was inactive. For the same compound, in [1], the CC50 at 24 h was determined as 6.25 µM. Also, in the data set with Rattus norvegicus [9], the outcome was Active. Also, the inhibition in vivo at 50 mg/kg in the data set with Rattus norvegicus [10] (route intraperitoneal) was 62.4%. In addition, in the data set with RAW264.7 [4], the Ratio was 10.8. The EC50 in the data set with RAW264.7 [5] stood at 0.58 µM.
Turning to `CC/C=C\C[C@H]1C(=O)C=C[C@H]1CC(=O)OC(C)CC` (stereo not given in full), the CC50 at 24 h in data set [1] stood at 53 µM. Further, the Ratio in [2] amounted to 0.1; in data set [3], 0.4; in the data set on RAW264.7 [4], 2. Further, the EC50 in the data set with RAW264.7 [5] was 22 µM.
Take `CC/C=C\C[C@H]1C(=O)C=C[C@H]1CC(=O)OC1CCCCC1`: the CC50 at 24 h in [1] turned out to be 31 µM. Moreover, the Ratio in [2] is 1.1; in data set [3], 4.1; in the data set on RAW264.7 [4], 2. In the data set on RAW264.7 [5], the EC50 is 22 µM.
In the same order, the values of `CC/C=C\C[C@H]1C(=O)C=C[C@H]1CC(=O)OC(C)c1ccccc1` (stereo not given in full) are 31 µM, 0.4, 1.4, 2 and 18 µM.
For `CC/C=C\C[C@H]1C(=O)C=C[C@H]1CC(=O)OC(C)COC` (stereo not given in full), in that order: 161 µM, 0.2, 0.5, 7 and 23 µM.
Regarding `CC/C=C\C[C@H]1C(=O)C=C[C@H]1CC(=O)OCCOCCO`, the CC50 at 24 h in data set [1] is 166 µM. The Ratio in data set [2] is on record as 3.1; in data set [3] it was 5.9; with RAW264.7 [4] it was 5. Moreover, the EC50 in the data set with RAW264.7 [5] was determined as 36 µM.
For `CC/C=C\C[C@H]1C(=O)C=C[C@H]1CC(=O)OCCOCCOC`, in that order: 161 µM, 0, 0.3, 5 and 33 µM.
As for `CC/C=C\C[C@H]1C(=O)C=C[C@H]1CC(=O)OCCOC`, the CC50 at 24 h in [1] amounted to 160 µM. Moreover, the Ratio in data set [2] turned out to be 0; in data set [3], 0.1; in the data set with RAW264.7 [4], 6. In the data set on RAW264.7 [5], the EC50 worked out at 27 µM.
For `CC/C=C\C[C@H]1C(=O)C=C[C@H]1CC(=O)OCC`, the CC50 at 24 h in data set [1] was 146 µM. Besides, the Ratio in [3] is listed as 0; in the data set on RAW264.7 [4] it was 7. In addition, in the data set on RAW264.7 [5], the EC50 is 20 µM.
`CC/C=C\C[C@H]1C(=O)C=C[C@H]1CC(=O)OCCC`: in data set [1], the CC50 at 24 h turned out to be 35 µM. Also, the Ratio in data set [3] stood at 0; in the data set on RAW264.7 [4] it was 1. Besides, the EC50 in the data set with RAW264.7 [5] amounted to 23 µM.
In the same order, the values of `CC/C=C\C[C@H]1C(=O)C=C[C@H]1CC(=O)OCCCCC` are 37 µM, 0, 1 and 25 µM.
For `CC/C=C\C[C@H]1C(=O)C=C[C@H]1CC(=O)OCCOCCOCCO`, the CC50 at 24 h in data set [1] came out at 162 µM. In addition, the Ratio in data set [2] is 3.5; in data set [3] it was 7.6; in the data set on RAW264.7 [4], 4. Further, in the data set with RAW264.7 [5], the EC50 is 42 µM.
For `CC/C=C\C[C@H]1C(=O)C=C[C@H]1CC(=O)OCCO`, in that order: 161 µM, 0.7, 1.7, 7 and 24 µM.
